Compound activity (PubChem BioAssay)
HUVEC inhibit: inhibitors of HUVEC proliferation, primary screen, cell-based, 384-well; CellTiter-Glo luminescence, 72 h; active compounds read low; viability, % at 10 µM (by protocol); 86,000 compounds, 1.1% hits; AID 648, 2007;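 active = viability at or below 30%; inactive = viability above 30%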;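 also: 100% = median luminescence of DMSO-only cell control wells on each plate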
H69AR growth 86K: proliferation blockers of H69AR lung cancer cells, primary screen, cell-based, human, 86K library | viability, % at 10 µM | 85,000 compounds, 6% hits | AID 598, 2007 | H69AR lung tumor viability, ATP luminescence, 72 h; active compounds read low;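 active = viability at or below 40%; inactive = viability above 40%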;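 also: multidrug resistant small cell line overexpressing MRP-1 efflux transporter; 100% = mean luminescence of untreated control wells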
PTEN del growth: growth suppression of PTEN-null HCT116, primary screen, cell-based, CellTiter-Glo; 140,000 compounds, 1.2% hits; HCT116 PTEN-null viability, 60 h; active compounds read low; viability, % at 10 µM;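 active = viability at or below a set limit, 4 SD under the median of all tested compounds, cut at about 3.7% in these data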;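 also: PTEN knockout HCT116 line with beta catenin targeted HCT116 as companion control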
HCT116 bCat-KO: primary screen for growth suppressors in beta-catenin knockout HCT116 cells (colon tumor, human); HCT116 beta-catenin knockout viability, CellTiter-Glo, 60 h; active compounds read low; viability, % at 10 µM; 140,000 compounds, 1.5% hits; AID 818, 2007;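 active = viability at or under a set limit, the compound median less 4 SD, cut at about 6% in these data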;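 also: 0% = Hyamine 1622 control at 20 µM and 100% = untreated cell control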
Pyk2 oligo antag: antagonists of Pyk2 self-association, primary screen, Q293 cells, FERM NanoBiT luminescence, HTS; Protein-tyrosine kinase 2-beta (Homo sapiens), Q14289; active compounds read low; z-score (the deposit names both 25 µM and 10 µM); 99,000 compounds, 0.83% hits; AID 1347419, 2020;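 active = Z-score of -3 or lower, scaled per plate to the spread of control and sample wells; inactive = z-score above -3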;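 also: negative z-score means lost luminescence so less FERM oligomerization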
Lung fibro prol: antiproliferative effect on LL 47 fibroblasts – human, LL 47 cells, CellTiter-Glo luminescence, primary screen | LL 47 human lung fibroblast viability, ATP luminescence; active compounds read low | 85,000 compounds, 1.1% hits | viability, % at 10 µM;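 active = viability at or below 50% in the single dose screen; inactive = viability above 50%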;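 also: compound exposure lasted 72 h before the ATP readout; 100% = median luminescence of untreated cell-only wells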
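test system = LL 47 human lung fibroblasts | amount = 1,150 fibroblasts seeded per well | medium = 15% FBS in IMEM | times = overnight cell rest, 72 h compound treatment at 37 °C | measured by = CellTiter-Glo luminescence measuring cellular ATP | read-out = viability percentage against median untreated-cell control | benchmarks = cell-only wells, no compound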
Starred values were filed as active, the others as inactive; nt = no result given. Many of the other results were omitted from the sample, so hits are more common in it than they were.

SMILES	HUVEC inhibit	H69AR growth 86K	PTEN del growth	HCT116 bCat-KO	Pyk2 oligo antag	Lung fibro prol
COc1ccc(-c2cc(-c3ccc(OC)c(OC)c3)n[nH]2)c(O)c1	96	54	32	26	-1.6	86
CC(=O)[C@H]1CC[C@H]2[C@@H]3CCC4=CC(=O)CC[C@]4(C)[C@H]3CC[C@]12C	32	29*	44	22	nt	90
Cc1onc(COc2ccccc2O)c1Br	97	93	89	95	-0.51	93
Nc1nonc1C(=O)NCCNCc1c(OCc2ccccc2F)ccc2ccccc12	43	12*	48	54	-0.63	61
CC1(C)CC(=O)C2=C(C1)OC(N)=C(C#N)C21C(=O)N2CCCc3cccc1c32 (stereo not drawn)	108	91	97	96	-0.16	100
CCCCOc1c(Br)cc(/C=N/O)cc1OCC	21*	2.0*	90	94	-1.6	89
CN(Cc1ccc(F)cc1)C(=O)COc1ccccc1-c1ccccc1	nt	nt	71	80	nt	nt
Cc1nn2c(NCCCN(C)C)c3c(nc2c1-c1ccccc1)CCC3	56	6.6*	1.7*	2.4*	0.09	10*
COC1=CC(=O)CC(C)C12Oc1c(Cl)c(OC)cc(OC)c1C2=O (stereo not drawn)	92	29*	52	60	nt	87
N#CC1=C(N)NC(SCc2ccccc2)=C(C#N)C12CCCCC2	26*	11*	37	16	-0.95	60
COc1ccc(C2C(C#N)=C(N)N(c3cccnc3)C3=C2C(=O)CC(C)(C)C3)cc1OC (stereo not drawn)	nt	nt	87	84	nt	nt
COc1ccc(S(=O)(=O)Oc2ccc3c(c2)O/C(=C\c2cccnc2)C3=O)cc1	93	17*	21	29	-2.1	94
CCOC(=O)C(=O)/C(=C\N(C)C)c1onc(-c2ccccc2)c1C(=O)OC	nt	nt	101	98	-0.03	nt
CCc1c(C)nc(/N=C(/NC(=O)c2ccccc2)Nc2ccccc2OC)[nH]c1=O	97	90	nt	nt	nt	100
CCCc1ccc(-c2cc(NC(=O)CSc3n[nH]c(N)n3)n(-c3ccccc3)n2)cc1	17*	17*	46	60	-0.8	94
Cc1nc2ccc(S(=O)(=O)NCC(=O)N3CCC(C)CC3)cc2s1	102	111	87	99	1.9	98
O=C(NCc1cc(Br)cc(Br)c1OC(=O)c1ccccc1[N+](=O)[O-])c1ccccc1	nt	nt	62	60	nt	nt
Cc1cc(C)c(S(=O)(=O)Nc2ccc[nH]c2=O)c(C)c1	100	87	92	92	0.2	88
CCCCN(C)CC(O)Cn1cc(/C=C/C(=O)c2cccs2)c2ccccc21 (stereo not drawn)	nt	nt	1.6*	1.6*	nt	nt
COc1ccc(/C=C/c2nc3ccccc3n2Cc2ccccc2OC)cc1	nt	nt	2.8*	1.9*	nt	nt
CCCCNC(=O)CCCn1c(=O)c2ccccc2n(CC(=O)NCCC2=CCCCC2)c1=O	97	92	77	69	-0.94	96
CCOC(=O)N1CCC(n2c(=S)[nH]c3cc(OCC)c(OCC)cc3c2=O)CC1	28*	22*	84	86	-0.36	12*
COC(=O)c1cc(NS(=O)(=O)c2ccc3c(c2)CCC(=O)N3)cc(C(=O)OC)c1	93	98	94	91	-0.21	93
O=C(CN1CCC(n2nnc3cc(F)ccc32)CC1)NCCc1nc2ccccc2[nH]1	105	88	90	97	0.13	97
O=C(Cc1ccccc1)NN1C(=O)C2C3C=CC(C3)[C@@H]2C1=O (stereo partly drawn)	nt	nt	106	87	nt	nt
CC(=O)OCCCNc1cc(Sc2nc3ccccc3s2)c2nonc2c1[N+](=O)[O-]	nt	nt	4	3.7*	-1.7	nt
CN1CCN(C2=C(Cl)C(=O)N(Cc3ccccc3)C2=O)CC1	89	39*	76	76	-0.25	91
CCOC(=O)Cn1c(=O)oc2cc(S(=O)(=O)Nc3ccc(N(CC)CC)cc3C)ccc21	2.4*	94	21	6	nt	6.0*
COc1cccc(NC(=O)Nc2ccc3c(c2)N(C)C(=O)CS3)c1	73	65	60	65	-4*	109
COC(=O)c1ccc(N=c2sc(C(=O)OC)cc(=O)n2C)cc1	58	24*	nt	nt	nt	55
